Published values collected from several papers.
Lines come from different studies, so protocols differ.

Compound	tested on	observed	technique	strain	time	endpoint	value
COc1cc2ncnc(N(C)c3ccc4c(c3)/C(=C/c3ccccc3)C(=O)N4C)c2cc1OC (mixture of isomers)	B16	cell growth or viability	MTT	–	–	IC50	8070 nM
NNC(=O)c1ccncc1	Mycobacterium kansasii	microbial growth	broth dilution	DSM44162	7 days	MIC	4 µg/mL
O=C(O)c1cn(C2CC2)c2cc(N3CCNCC3)c(F)cc2c1=O	Acinetobacter baumannii	microbial growth	–	ATCC19606	–	MIC	8 µM
Cc1nc(N(Cc2ccccc2)c2ccc3c(c2)/C(=C/c2ccccc2)C(=O)N3Cc2ccccc2)c2ccccc2n1 (mixture of isomers)	B16	cell growth or viability	MTT	–	–	IC50	200 nM
Cc1[nH]c(C(=O)Nc2ccc(C(=O)NCc3n[nH]c(=O)o3)cc2N2CCNCC2)c(Cl)c1Cl.Cl	Acinetobacter baumannii	microbial growth	broth dilution	ATCC19606	–	MIC	> 32 µg/mL
C=CC(=O)NC1CCN(c2ncc3ncnc(Nc4ccc(Oc5ccc6c(c5)ncn6C)c(C)c4)c3n2)CC1	Capan-2	cell growth or viability	–	–	–	EC50	36.1 nM
Cl.N[C@H]1CCN(c2cc(C(=O)NCC(=O)O)ccc2NC(=O)c2cc(Br)c(Br)[nH]2)C1	Acinetobacter baumannii	microbial growth	broth dilution	ATCC19606	–	MIC	> 32 µg/mL
COc1cc2ncnc(Nc3ccc4c(c3)/C(=C/c3ccccc3)C(=O)N4C)c2cc1OC	B16	cell growth or viability	MTT	–	–	IC50	1530 nM
O=C(O)c1cn(C2CC2)c2cc(N3CCNCC3)c(F)cc2c1=O	Acinetobacter baumannii	microbial growth	broth dilution	ATCC19606	–	MIC	2 µM
O=C(O)c1cn(C2CC2)c2cc(N3CCNCC3)c(F)cc2c1=O	Mycobacterium kansasii	microbial growth	broth dilution	DSM44162	7 days	MIC	1 µg/mL
